Tests used:
[1] = tested on: Liver microsomes; assay: Drug metabolism in human liver microsomes assessed as monooxygenated metabolite after 1.9 mins by UHPLC-MS/MS analysis; format: ADME, Microsome; details: 114 s
Procedure, shortened: (§1)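 Microsomal incubations as for stability (1 mg/mL human liver microsomes, NADPH, 37 °C). Metabolites analysed by UHPLC-MS/MS with a 4.5 min gradient at 0.2 mL/min, recording product ion scans over m/z 100–300.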

[2] = Half life in human liver microsomes at 1 uM after 1 to 60 mins by UHPLC-MS/MS analysis; format: ADME, Microsome
[3] = target: T1, Aromatase (Homo sapiens, UniProt P11511); assay: Inhibition of aromatase (unknown origin) using dibenzylfluorscein as substrate incubated with NADP+ for 10 mins prior to substrate addition measured after 30 mins by fluorescence assay
T1 sequence (P11511 whole entry): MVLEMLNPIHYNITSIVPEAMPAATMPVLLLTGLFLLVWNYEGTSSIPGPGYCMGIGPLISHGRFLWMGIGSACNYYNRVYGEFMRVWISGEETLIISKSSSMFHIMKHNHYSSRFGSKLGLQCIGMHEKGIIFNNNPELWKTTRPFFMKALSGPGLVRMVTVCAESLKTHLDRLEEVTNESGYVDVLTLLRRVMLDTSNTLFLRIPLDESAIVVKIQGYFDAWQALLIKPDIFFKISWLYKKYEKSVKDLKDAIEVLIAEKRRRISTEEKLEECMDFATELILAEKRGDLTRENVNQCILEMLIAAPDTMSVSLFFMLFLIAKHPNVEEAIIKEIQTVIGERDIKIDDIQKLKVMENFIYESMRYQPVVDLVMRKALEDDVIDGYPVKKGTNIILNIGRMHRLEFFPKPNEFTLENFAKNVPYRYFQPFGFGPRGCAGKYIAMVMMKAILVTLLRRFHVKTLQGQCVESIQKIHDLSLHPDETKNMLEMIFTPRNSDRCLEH

[4] = target: T1, Aromatase; assay: Inhibition of aromatase (unknown origin) using dibenzylfluorscein as substrate incubated with NADP+ for 10 mins prior to substrate addition at 50 uM measured after 30 mins by fluorescence assay; details: 0.5 h
Procedure, shortened: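 Compounds preincubated 10 min at 37 °C with an NADPH-regenerating system (2.6 mM NADP+, 7.6 mM glucose 6-phosphate, 0.8 U/mL G6PDH, 13.9 mM MgCl2, 1 mg/mL albumin; 50 mM K phosphate, pH 7.4). CYP19 enzyme with […] was added for 30 min at 37 °C. The reaction was stopped with 2 N NaOH and held 24 h at 37 °C, then fluorescence read at ex 485/em 530 nm.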

[5] = target: NAD(P)H dehydrogenase [quinone] 1 (Mus musculus) (UniProt Q64669); assay: Induction of quinone reductase-1 activity in mouse Hepa-1c1c7 cells expressing TAOc1BPrcI mutant assessed as induction ratio at 50 uM by MTT assay relative to DMSO control; format: cell-based
Chain of NAD(P)H dehydrogenase [quinone] 1 (Mus musculus) (Q64669 whole entry): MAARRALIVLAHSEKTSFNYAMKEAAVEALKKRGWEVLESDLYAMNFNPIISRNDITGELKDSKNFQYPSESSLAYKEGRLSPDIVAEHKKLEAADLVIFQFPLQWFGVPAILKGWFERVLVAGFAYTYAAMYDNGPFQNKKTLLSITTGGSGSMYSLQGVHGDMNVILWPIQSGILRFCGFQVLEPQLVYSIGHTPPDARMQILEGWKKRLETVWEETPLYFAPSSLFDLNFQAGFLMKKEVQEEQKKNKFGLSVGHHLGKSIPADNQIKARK

[6] = target: NAD(P)H dehydrogenase [quinone] 1 (Mus musculus) (UniProt Q64669); assay: Induction of quinone reductase-1 activity in mouse Hepa-1c1c7 cells expressing BPrc1 mutant assessed as induction ratio at 50 uM by MTT assay relative to DMSO control; format: cell-based
[7] = target: NAD(P)H dehydrogenase [quinone] 1 (Mus musculus) (UniProt Q64669); assay: Induction of quinone reductase-1 activity in mouse Hepa-1c1c7 cells assessed as concentration required to double induction activity by MTT assay; format: cell-based
Procedure, shortened: (§2)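 Hepa 1c1c7 murine hepatoma cells incubated with compounds at […]. Cells were permeabilized with digitonin and QR1 activity measured by MTT reduction to formazan at 595 nm, with a parallel crystal violet protein assay. IR is specific activity versus DMSO control; CD is the concentration doubling activity, determined only where IR >2. Two independent experiments in triplicate.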

[8] = target: NAD(P)H dehydrogenase [quinone] 1 (Mus musculus) (UniProt Q64669); assay: Induction of quinone reductase-1 activity in mouse Hepa-1c1c7 cells assessed as induction ratio at 50 uM by MTT assay relative to DMSO-treated control; format: cell-based; procedure, shortened: as §2
[9] = target: T2, Nitric oxide synthase, inducible (Mus musculus) (UniProt P29477); assay: (§3) Inhibition of iNOS-mediated NO production in mouse RAW264.7 cells by Griess assay; format: cell-based
T2 sequence (whole entry): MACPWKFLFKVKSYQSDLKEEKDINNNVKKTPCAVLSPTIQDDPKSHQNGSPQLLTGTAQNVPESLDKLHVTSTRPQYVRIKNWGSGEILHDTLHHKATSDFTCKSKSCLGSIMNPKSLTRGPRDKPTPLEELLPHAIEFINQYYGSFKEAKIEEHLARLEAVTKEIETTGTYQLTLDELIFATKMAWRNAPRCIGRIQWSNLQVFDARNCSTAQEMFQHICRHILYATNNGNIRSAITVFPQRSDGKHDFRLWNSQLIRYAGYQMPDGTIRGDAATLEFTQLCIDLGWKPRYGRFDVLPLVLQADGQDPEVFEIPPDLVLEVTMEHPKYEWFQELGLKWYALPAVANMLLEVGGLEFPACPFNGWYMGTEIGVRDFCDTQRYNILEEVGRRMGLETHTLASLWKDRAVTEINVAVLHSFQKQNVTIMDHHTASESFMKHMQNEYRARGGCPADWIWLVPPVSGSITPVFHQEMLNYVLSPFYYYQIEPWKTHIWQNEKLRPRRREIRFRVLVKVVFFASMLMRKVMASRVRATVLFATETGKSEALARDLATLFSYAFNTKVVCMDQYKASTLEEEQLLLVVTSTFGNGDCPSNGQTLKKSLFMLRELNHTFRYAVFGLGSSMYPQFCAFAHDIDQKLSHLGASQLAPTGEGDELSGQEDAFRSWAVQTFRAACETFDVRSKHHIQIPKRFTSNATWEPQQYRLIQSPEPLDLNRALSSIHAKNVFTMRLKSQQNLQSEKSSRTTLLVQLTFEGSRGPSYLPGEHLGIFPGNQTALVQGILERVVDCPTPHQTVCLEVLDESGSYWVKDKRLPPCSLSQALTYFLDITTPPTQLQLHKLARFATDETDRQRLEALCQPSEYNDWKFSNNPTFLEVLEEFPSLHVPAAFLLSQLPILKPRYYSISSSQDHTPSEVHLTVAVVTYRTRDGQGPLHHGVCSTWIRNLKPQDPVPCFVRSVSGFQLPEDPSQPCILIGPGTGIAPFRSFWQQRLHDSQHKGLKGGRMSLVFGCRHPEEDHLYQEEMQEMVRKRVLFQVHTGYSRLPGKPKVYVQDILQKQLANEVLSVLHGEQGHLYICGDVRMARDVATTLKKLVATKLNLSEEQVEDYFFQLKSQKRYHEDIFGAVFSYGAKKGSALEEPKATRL
Procedure, shortened: (§4)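 RAW 264.7 cells, 1×10^5 per well, held 24 h at 37 °C under 5% CO2. Nitrite in the medium was measured with Griess reagent (sulfanilamide/N-(1-naphthyl)ethylenediamine in H3PO4) at 540 nm against a sodium nitrite standard curve.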

[10] = target: T3, Nitric oxide synthase, inducible (Mus musculus, UniProt P29477); assay: as §3; format: cell-based; procedure, shortened: as §4
T3 sequence (P29477 whole entry): T2 sequence (whole entry)

[11] = Cytotoxicity against mouse RAW264.7 cells assessed as cell survival at 50 uM after 15 mins by SRB assay; format: cell-based; details: read-out: Survival
Procedure, shortened: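 RAW 264.7 cells were seeded at 1×10^5 per well and held 24 h at 37 °C in 5% CO2. They were then pretreated 15 min with serially diluted compound, followed by LPS (or no LPS) for a further 20 h. Medium was taken for the Griess assay, and cells were fixed with 10% TCA and stained with 0.4% SRB in 1% acetic acid. Bound dye was dissolved in 10 mM Tris and read at 515 nm. Survival is relative to LPS-treated control; two experiments in duplicate.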

[12] = target: T2, Nitric oxide synthase, inducible (Mus musculus); assay: Inhibition of iNOS-mediated NO production in mouse RAW264.7 cells at 50 uM by Griess assay; format: cell-based
[13] = tested on: HEK293; assay: Cytotoxicity against human HEK293 cells assessed as reduction in cell survival; format: cell-based
Procedure, shortened: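 Same 293/NFkB-Luc cells under the NFkB assay conditions; cytotoxic IC50 taken as the concentration giving 50% cell survival.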

[14] = Inhibition of TNFalpha-induced nuclear factor-kappa-B activation in human HEK293 cells at by luciferase reporter gene assay; format: cell-based
Procedure, shortened: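 Stably transfected 293/NFkB-Luc cells seeded at 20 × 10^3 per well in DMEM with 10% FBS, penicillin/streptomycin and 2 mM L-glutamine for 48 h. Medium was then replaced and cells were given compounds in DMSO plus TNF-α 2 ng/mL (0.14 nM) for 6 h. Cells were lysed and luciferase luminescence read; IC50 is the concentration halving TNF-α-activated activity; […]. Mean ± SD of two experiments in duplicate.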

[15] = Cytotoxicity against human HEK293 cells assessed as cell survival at 50 uM; format: cell-based; details: read-out: Survival
[16] = tested on: HEK293; assay: Inhibition of TNFalpha-induced nuclear factor-kappa-B activation in human HEK293 cells at 50 uM by luciferase reporter gene assay; format: cell-based
[17] = tested on: Radical scavenging activity; assay: Antioxidant activity in non-aqueous medium assessed as trolox equivalents of DPPH radical scavenging activity by spectrophotometry; format: functional
Procedure, shortened: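 DPPH radical decolorization by hydrogen-donating scavengers in MeOH or EtOH. Some values could not be determined where the compound's solution colour resembled the DPPH reagent, or where % inhibition versus concentration was not linear.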

[18] = Antioxidant activity assessed as trolox equivalents of ABTS radical scavenging activity at pH 7.4 by spectrophotometry; format: functional
Procedure, shortened: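 TEAC run at pH 7.4; activity reported as mM equivalents of Trolox.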

[19] = Relative antioxidant activity assessed as resorcinol equivalents of hydroperoxyl scavenging activity at acidic pH by BR oscillating reaction method; format: ADME
Procedure, shortened: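 Briggs–Rauscher oscillating reaction: hydrogen peroxide, acidic iodate, malonic acid and Mn(II) catalyst at about pH 2, with hydroperoxyl radicals as the key intermediates.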

[20] = tested on: RAW264.7; assay: Cytotoxicity against mouse RAW264.7 cells assessed as cell survival after 20 hrs by SRB assay; details: for inhibition (INH): mouse, raw264.7, 20 h
[21] = tested on: Liver microsomes; assay: Drug metabolism in human liver microsomes assessed as monooxygenated metabolite by UHPLC-MS/MS analysis; format: ADME, Microsome; procedure, shortened: as §1

## Oc1ccc(O)c(-c2cn3ccsc3n2)c1
[1]
  Drug metabolism: Active
[2]
  half-life at 1 µM: 5.9 min
[3]
  IC50: 2.6 µM
[4]
  inhibition at 50 µM: 98.6%
[5]
  Ratio: 0.3
[6]
  Ratio: 0.9
[7]
  CD: 12.1 µM
[8]
  Ratio: 3.8
[9]
  inhibition: Dose-dependent effect
[10]
  IC50: 6.4 µM
[11]
  viability at 0.25 h, 50 µM: 48.2%
[12]
  inhibition: 97.7%
[13]
  IC50: 46.5 µM
[14]
  IC50: 2.24 µM
[15]
  viability at 50 µM: 43.6%
[16]
  inhibition: 91%
[17]
  Activity: 0.71 µM
[18]
  Activity: 1.29 µM
[19]
  Activity: 1.032 µM
[20]; Mus musculus, RAW264.7, 20 h
  IC50: 11.6 µM
[20]
  inhibition (INH): Dose-dependent effect

## Cc1ccc(S(=O)(=O)N[C@@H](Cc2ccccc2)C(=O)CCl)cc1 [TPCK]
[14]
  IC50: 3.8 µM

## O=c1c(O)c(-c2ccc(O)c(O)c2)oc2cc(O)cc(O)c12
[18]
  Activity: 3.1 µM

## CC(C)NCC(O)COc1cccc2ccccc12 (stereo unspecified) [PROPRANOLOL]
[2]
  half-life at 1 µM: 20.8 min

## O=c1c(-c2ccc(O)cc2)coc2c([C@@H]3O[C@H](CO)[C@@H](O)[C@H](O)[C@H]3O)c(O)ccc12 [PUERARIN]
[19]
  Activity: 0.192 µM

## Cc1cn2cc(-c3ccc(O)c(O)c3O)nc2s1
[21]
  Drug metabolism: Active
[2]
  half-life at 1 µM: 11.2 min
[3]
  IC50: 3.2 µM
[4]
  inhibition at 50 µM: 99.6%
[5]
  Ratio: 0.2
[6]
  Ratio: 1.2
[7]
  CD: 24.6 µM
[8]
  Ratio: 2.03
[9]
  inhibition: Dose-dependent effect
[10]
  IC50: 6.8 µM
[11]
  viability at 0.25 h, 50 µM: 52.3%
[12]
  inhibition: 98.8%
[13]
  IC50: 21.2 µM
[14]
  IC50: 0.53 µM
[15]
  viability at 50 µM: 34.3%
[16]
  inhibition: 97.5%
[17]
  Activity: 1.38 µM
[18]
  Activity: 3.06 µM
[19]
  Activity: 0.14 µM
[20]
  inhibition (INH): Dose-dependent effect

## Oc1cc(O)c2c(c1)O[C@@H](c1ccc(O)c(O)c1)[C@H](O)C2 [(-)-CATECHIN]
[19]
  Activity: 2.2 µM
